Test results: ChEMBL document CHEMBL1255410, “Activity of the investigational fluoroquinolone finafloxacin against ciprofloxacin-sensitive and -resistant Acinetobacter baumannii isolates” (2010)
In brackets after ≈: the same amount, converted by molar mass.

What was measured:
Type in all cases: functional
[1] = test system: Acinetobacter baumannii; assay: Antimicrobial activity against Acinetobacter baumannii isolate 6 at pH 5.8
Method in brief: (§1)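 Agar dilution MIC on Mueller-Hinton agar acidified to pH 5.8 with HCl before the antibiotic-containing plates were poured. Agar pH was checked after solidifying. Plates were made the same day from fresh medium. Both fluoroquinolones were tested simultaneously against A. baumannii isolates with characterized gyrA/parC genes. MICs are in μg/ml.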

[2] = test system: Acinetobacter baumannii; assay: Antimicrobial activity against Acinetobacter baumannii isolate 34 harboring GyrA Ser83-Leu mutation at pH 7.2
Method in brief: (§2)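 Agar dilution MIC on Mueller-Hinton agar. For the acidic condition, HCl was added to bring the agar to pH 5.8 before pouring the antibiotic plates, and the pH was checked after the agar set. The standard condition was pH 7.2. Both drugs' plates were made the same day from fresh medium, and MICs were read at the same time.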

[3] = test system: Acinetobacter baumannii; assay: Antimicrobial activity against adeB overexpressing Acinetobacter baumannii isolate 68 harboring GyrA Ser83-Leu and ParC Ser80-Leu mutation at pH 5.8; method in brief: as §1
[4] = test system: Acinetobacter baumannii; assay: Antimicrobial activity against Acinetobacter baumannii isolate 2 at pH 7.2
Method in brief: (§3)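 MIC by agar dilution on Mueller-Hinton agar under standard conditions (pH 7.2), against isolates with characterized gyrA/parC genes. Agar pH was checked after solidifying. Plates for both drugs were prepared the same day from freshly made media, and MICs were determined simultaneously with the pH 5.8 set.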

[5] = test system: Acinetobacter baumannii; assay: Antimicrobial activity against Acinetobacter baumannii isolate 36 harboring GyrA Ser83-Leu mutation at pH 7.2; method in brief: as §2
[6] = test system: Acinetobacter baumannii; assay: Antimicrobial activity against Acinetobacter baumannii isolate 10 at pH 7.2; method in brief: as §3
[7] = test system: Acinetobacter baumannii; assay: Antimicrobial activity against Acinetobacter baumannii isolate 37 harboring GyrA Ser83-Leu mutation at pH 7.2; method in brief: as §2
[8] = test system: Acinetobacter baumannii; assay: Antimicrobial activity against Acinetobacter baumannii isolate 31 harboring GyrA Ser83-Leu mutation at pH 7.2; method in brief: as §3
[9] = test system: Acinetobacter baumannii; assay: Antimicrobial activity against Acinetobacter baumannii isolate 31 harboring GyrA Ser83-Leu mutation at pH 5.8
Method in brief: (§4)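 MIC by agar dilution on Mueller-Hinton agar acidified to pH 5.8 with HCl before antibiotic-containing plates were poured. Agar pH was rechecked once the agar had solidified. Isolates had characterized gyrA/parC genes. Plates for both drugs were made the same day from fresh media, and MICs were read in parallel with the standard-pH set.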

[10] = test system: Acinetobacter baumannii; assay: Antimicrobial activity against Acinetobacter baumannii isolate 16 at pH 7.2; method in brief: as §3
[11] = test system: Acinetobacter baumannii; assay: Antimicrobial activity against Acinetobacter baumannii isolate 35 harboring GyrA Ser83-Leu mutation at pH 7.2; method in brief: as §2
[12] = test system: Acinetobacter baumannii; assay: Antimicrobial activity against Acinetobacter baumannii isolate 26 harboring GyrA Ser83-Leu mutation at pH 7.2; method in brief: as §3
[13] = test system: Acinetobacter baumannii; assay: Antimicrobial activity against Acinetobacter baumannii isolate 14 at pH 7.2; method in brief: as §3
[14] = test system: Acinetobacter baumannii; assay: Antimicrobial activity against Acinetobacter baumannii isolate 16 at pH 5.8; method in brief: as §4
[15] = test system: Acinetobacter baumannii; assay: Antimicrobial activity against Acinetobacter baumannii isolate 25 harboring GyrA Ser83-Leu mutation at pH 7.2; method in brief: as §3
[16] = test system: Acinetobacter baumannii; assay: Antimicrobial activity against Acinetobacter baumannii isolate 39 harboring GyrA Ser83-Leu mutation at pH 5.8; method in brief: as §2
[17] = test system: Acinetobacter baumannii; assay: Antimicrobial activity against Acinetobacter baumannii isolate 66 harboring GyrA Ser83-Leu mutation at pH 5.8; method in brief: as §1
[18] = test system: Acinetobacter baumannii; assay: Antimicrobial activity against Acinetobacter baumannii isolate 51 harboring GyrA Ser83-Leu and ParC Ser80-Leu mutation at pH 7.2; method in brief: as §2
[19] = test system: Acinetobacter baumannii; assay: Antimicrobial activity against Acinetobacter baumannii isolate 8 at pH 7.2
Method in brief: (§5)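 Agar dilution MIC on Mueller-Hinton agar under standard conditions (pH 7.2). Antibiotic-containing plates were made the same day from freshly prepared medium. Agar pH was checked after solidifying. Both fluoroquinolones were tested simultaneously against A. baumannii isolates with characterized gyrA/parC genes. MICs are in μg/ml.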

[20] = test system: Acinetobacter baumannii; assay: Antimicrobial activity against Acinetobacter baumannii isolate 34 harboring GyrA Ser83-Leu mutation at pH 5.8; method in brief: as §2
[21] = test system: Acinetobacter baumannii; assay: Antimicrobial activity against Acinetobacter baumannii isolate 9 at pH 5.8; method in brief: as §1
[22] = test system: Acinetobacter baumannii; assay: Antimicrobial activity against Acinetobacter baumannii isolate 57 harboring GyrA Ser83-Leu and ParC Ser80-Phe mutation at pH 7.2; method in brief: as §5
[23] = test system: Acinetobacter baumannii; assay: Antimicrobial activity against Acinetobacter baumannii isolate 42 harboring GyrA Ser83-Leu mutation at pH 7.2; method in brief: as §2
[24] = test system: Acinetobacter baumannii; assay: Antimicrobial activity against Acinetobacter baumannii isolate 5 at pH 7.2; method in brief: as §2
[25] = test system: Acinetobacter baumannii; assay: Antimicrobial activity against Acinetobacter baumannii isolate 1 at pH 5.8; method in brief: as §4
[26] = test system: Acinetobacter baumannii; assay: Antimicrobial activity against Acinetobacter baumannii isolate 52 harboring GyrA Ser83-Leu and ParC Ser80-Leu mutation at pH 5.8; method in brief: as §2
[27] = test system: Acinetobacter baumannii; assay: Antimicrobial activity against Acinetobacter baumannii isolate 65 harboring GyrA Ser83-Leu and ParC Ser80-Leu mutation at pH 5.8; method in brief: as §1
[28] = test system: Acinetobacter baumannii; assay: Antimicrobial activity against Acinetobacter baumannii isolate 64 harboring GyrA Ser83-Leu and ParC Ser80-Leu mutation at pH 5.8; method in brief: as §1
[29] = test system: Acinetobacter baumannii; assay: Antimicrobial activity against Acinetobacter baumannii isolate 27 harboring GyrA Ser83-Leu mutation at pH 7.2; method in brief: as §3
[30] = test system: Acinetobacter baumannii; assay: Antimicrobial activity against Acinetobacter baumannii isolate 30 harboring GyrA Ser83-Leu mutation at pH 7.2; method in brief: as §3
[31] = test system: Acinetobacter baumannii; assay: Antimicrobial activity against Acinetobacter baumannii isolate 49 harboring GyrA Ser83-Leu and ParC Ser80-Leu mutation at pH 7.2; method in brief: as §2
[32] = test system: Acinetobacter baumannii; assay: Antimicrobial activity against Acinetobacter baumannii isolate 3 at pH 7.2; method in brief: as §3
[33] = test system: Acinetobacter baumannii; assay: Antimicrobial activity against Acinetobacter baumannii isolate 29 harboring GyrA Ser83-Leu mutation at pH 7.2; method in brief: as §3
[34] = test system: Acinetobacter baumannii; assay: Antimicrobial activity against Acinetobacter baumannii isolate 52 harboring GyrA Ser83-Leu and ParC Ser80-Leu mutation at pH 7.2; method in brief: as §2
[35] = test system: Acinetobacter baumannii; assay: Antimicrobial activity against Acinetobacter baumannii isolate 63 harboring GyrA Ser83-Leu and ParC Glu84-Lys mutation at pH 5.8; method in brief: as §1
[36] = test system: Acinetobacter baumannii; assay: Antimicrobial activity against Acinetobacter baumannii isolate 4 at pH 7.2; method in brief: as §2
[37] = test system: Acinetobacter baumannii; assay: Antimicrobial activity against adeB overexpressing Acinetobacter baumannii isolate 67 harboring GyrA Ser83-Leu and ParC Ser80-Leu mutation at pH 7.2; method in brief: as §5
[38] = test system: Acinetobacter baumannii; assay: Antimicrobial activity against Acinetobacter baumannii isolate 30 harboring GyrA Ser83-Leu mutation at pH 5.8; method in brief: as §4
[39] = test system: Acinetobacter baumannii; assay: Antimicrobial activity against Acinetobacter baumannii isolate 9 at pH 7.2; method in brief: as §5
[40] = test system: Acinetobacter baumannii; assay: Antimicrobial activity against Acinetobacter baumannii isolate 6 at pH 7.2; method in brief: as §5
[41] = test system: Acinetobacter baumannii; assay: Antimicrobial activity against Acinetobacter baumannii isolate 17 at pH 7.2; method in brief: as §3
[42] = test system: Acinetobacter baumannii; assay: Antimicrobial activity against Acinetobacter baumannii isolate 7 at pH 7.2; method in brief: as §5
[43] = test system: Acinetobacter baumannii; assay: Antimicrobial activity against Acinetobacter baumannii isolate 28 harboring GyrA Ser83-Leu mutation at pH 7.2; method in brief: as §3
[44] = test system: Acinetobacter baumannii; assay: Antimicrobial activity against Acinetobacter baumannii isolate 44 harboring GyrA Ser83-Leu and ParC Glu84-Lys mutation at pH 7.2; method in brief: as §2

N#Cc1c(N2C[C@@H]3NCCO[C@H]3C2)c(F)cc2c(=O)c(C(=O)O)cn(C3CC3)c12 [FINAFLOXACIN]
MIC [1]: 0.06 µg/mL (≈ 0.151 µM)
MIC [2]: 16 µg/mL (≈ 40.2 µM)
MIC [3]: 4 µg/mL (≈ 10 µM)
MIC [4]: 0.5 µg/mL (≈ 1.26 µM)
MIC [5]: 16 µg/mL (≈ 40.2 µM)
MIC [6]: 0.25 µg/mL (≈ 0.628 µM)
MIC [7]: 16 µg/mL (≈ 40.2 µM)
MIC [8]: 16 µg/mL (≈ 40.2 µM)
MIC [9]: 1 µg/mL (≈ 2.51 µM)
MIC [10]: 1 µg/mL (≈ 2.51 µM)
MIC [11]: 16 µg/mL (≈ 40.2 µM)
MIC [12]: 16 µg/mL (≈ 40.2 µM)
MIC [13]: 1 µg/mL (≈ 2.51 µM)
MIC [14]: 0.12 µg/mL (≈ 0.301 µM)
MIC [15]: 16 µg/mL (≈ 40.2 µM)
MIC [16]: 2 µg/mL (≈ 5.02 µM)
MIC [17]: 2 µg/mL (≈ 5.02 µM)
MIC [18]: 32 µg/mL (≈ 80.3 µM)
MIC [19]: 0.25 µg/mL (≈ 0.628 µM)
MIC [20]: 2 µg/mL (≈ 5.02 µM)
MIC [21]: 0.12 µg/mL (≈ 0.301 µM)
MIC [22]: 32 µg/mL (≈ 80.3 µM)
MIC [23]: 16 µg/mL (≈ 40.2 µM)
MIC [24]: 0.25 µg/mL (≈ 0.628 µM)
MIC [25]: 0.06 µg/mL (≈ 0.151 µM)
MIC [26]: 2 µg/mL (≈ 5.02 µM)
MIC [27]: 8 µg/mL (≈ 20.1 µM)
MIC [28]: 4 µg/mL (≈ 10 µM)
MIC [29]: 16 µg/mL (≈ 40.2 µM)
MIC [30]: 8 µg/mL (≈ 20.1 µM)
MIC [31]: 16 µg/mL (≈ 40.2 µM)
MIC [32]: 0.12 µg/mL (≈ 0.301 µM)
MIC [33]: 32 µg/mL (≈ 80.3 µM)
MIC [34]: 32 µg/mL (≈ 80.3 µM)
MIC [35]: 2 µg/mL (≈ 5.02 µM)
MIC [36]: 0.25 µg/mL (≈ 0.628 µM)
MIC [37]: 64 µg/mL (≈ 161 µM)
MIC [38]: 0.5 µg/mL (≈ 1.26 µM)
MIC [39]: 0.25 µg/mL (≈ 0.628 µM)
MIC [40]: 0.25 µg/mL (≈ 0.628 µM)
MIC [41]: 1 µg/mL (≈ 2.51 µM)
MIC [42]: 0.25 µg/mL (≈ 0.628 µM)
MIC [43]: 16 µg/mL (≈ 40.2 µM)
MIC [44]: 16 µg/mL (≈ 40.2 µM)
